Bioassay records from PubChem BioAssay.
MrgX1 allo act = positive allosteric modulators of MrgX1, primary screen, HEK293 cells, Fluo-4 calcium flux; FDSS; stronger effect = higher value; B-score at 10 µM; actives 0.63% (n = 310,000); AID 588675, 2011;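 active means plate-corrected calcium response at least 3 library SD above typical, normal starting fluorescence, not activating the receptor alone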;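 further: compound read alongside a low EC10 to EC30 dose of BAM8-22 agonist; peak minus trough fluorescence over baseline measured at the second addition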
Target sequence (Q96LB2 whole entry, looked up): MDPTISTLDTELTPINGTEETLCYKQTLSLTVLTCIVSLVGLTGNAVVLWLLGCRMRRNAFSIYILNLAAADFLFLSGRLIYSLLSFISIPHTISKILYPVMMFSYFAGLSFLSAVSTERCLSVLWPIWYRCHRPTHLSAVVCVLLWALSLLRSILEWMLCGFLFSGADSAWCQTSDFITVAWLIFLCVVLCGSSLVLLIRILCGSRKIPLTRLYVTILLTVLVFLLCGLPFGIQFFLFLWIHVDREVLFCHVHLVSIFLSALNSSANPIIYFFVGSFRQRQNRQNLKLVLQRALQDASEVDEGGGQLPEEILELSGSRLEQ
MrgX1 antagonist = antagonists of human MrgX1 receptor, primary screen, HEK293 cells, Fluo-4 calcium flux | actives 1.3% (n = 310,000) | AID 588676, 2011 | B-score at 10 µM | BAM8-22 antagonism; stronger effect = lower value;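 active means calcium-response B-score plate-corrected more than 3 library SD below zero, starting fluorescence within 5 deviations, no agonist response on first addition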;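 further: peak minus trough fluorescence over baseline after final BAM8-22 challenge near maximal dose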
RGS4 inh = RGS4 inhibitors, primary screen, cell-based, HEK293 M3R inducible RGS4, calcium flux; Regulator of G-protein signaling 4 (Homo sapiens), P49798; Fluo-4 calcium flux; stronger effect = higher value; triggered by carbachol at its EC20; B-score at 10 µM; actives 0.45% (n = 310,000);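 active means B-score, a plate-corrected calcium signal, over three deviations above library mean, with baseline fluorescence within five deviations of library mean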;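 further: RGS4 expression induced by doxycycline in cells with stable M3 receptor; B-score is computed from the integrated fluorescence ratio over baseline after carbachol; higher B-score means a larger calcium signal and so more RGS4 inhibition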
Target sequence (P49798 whole entry, looked up): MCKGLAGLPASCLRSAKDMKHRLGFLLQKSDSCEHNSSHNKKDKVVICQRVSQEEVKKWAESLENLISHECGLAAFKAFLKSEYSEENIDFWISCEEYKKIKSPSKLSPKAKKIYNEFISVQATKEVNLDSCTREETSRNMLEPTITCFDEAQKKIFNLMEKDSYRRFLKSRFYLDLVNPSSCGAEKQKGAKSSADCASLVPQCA
MrgX1 agonist = agonists of human MrgX1 receptor, primary screen, HEK293 cells, Fluo-4 calcium flux; Fluo-4 calcium fluorescence, agonist mode; stronger effect = higher value; Mas-related G-protein coupled receptor member X1 (Homo sapiens), Q96LB2; actives 0.44% (n = 310,000); B-score at 10 µM;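 active means calcium response B-score plate-corrected fluorescence ratio at least 3 library SD, with starting fluorescence B-score inside 5 SD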
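Material: HEK293 cells stably expressing human MrgX1 receptor | Quantity: 15,000 cells per well | Times: Cells plated overnight, dye loaded 0.5 h 37 °C, 0.5 h room temperature | Measured by: Kinetic Fluo-4 NW fluorescence of intracellular calcium | Control set: Positive and negative controls per plate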
RGS4 act = RGS4 potentiators or activators, primary screen, cell-based, HEK293 M3R inducible RGS4, calcium flux; actives 0.92% (n = 310,000); B-score at 10 µM; carbachol calcium flux Fluo4; stronger effect = lower value;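 active means B-score of the integrated calcium signal more than 4 SD below the library mean, with starting fluorescence not abnormally high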;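 further: negative B-score means reduced calcium response which marks RGS4 activation or potentiation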
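System: HEK293 FlpIn-TREx cells, stable M3R, doxycycline-inducible RGS4. Timing: overnight RGS4 induction, 30 min dye load 37 °C, 20 min compound RT. Also added: carbachol, ECmax concentration. Measured by: Fluo4 fluorescence kinetic imaging of calcium. Evaluation: integrated calcium ratio converted to B score.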
MrgX1 PAM conf = MrgX1 positive allosteric modulators, duplicate retest, confirmation, HEK293 cells, Fluo-4 calcium flux; shares compounds with MrgX1 allo act; Fluo-4 calcium fluorescence, FDSS; activation (ratio percentage), % at 10 µM; actives 13% (n = 1,200); AID 602413, 2012;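 active means ratio at least 3 SD above the weak peptide control, stable starting fluorescence, no direct agonism earlier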;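 further: compound followed by low BAM8-22 agonist challenge near EC20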
HEK293 Ca flux = nonspecific calcium signal in parental HEK293, confirmation, counter-screen for MrgX1 antagonist project, parental HEK293 cells, Fluo-4 calcium flux; shares compounds with MrgX1 antagonist; Fluo-4 calcium fluorescence, FDSS; fluorescence ratio F(max-min)/F0 at 10 µM; actives 2% (n = 4,000);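 active means duplicate-averaged calcium fluorescence ratio at least three times the standard deviation of buffer wells, a nonspecific response in parental cells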
HEK293 Ca counter = calcium response in parental HEK293 cells, primary screen, counter-screen for MrgX1 allosteric activator project, cell-based, Fluo-4 calcium flux, duplicate; shares compounds with MrgX1 antagonist; Fluo-4 fluorescence ratio; stronger effect = higher value; fluorescence ratio F(max-min)/F0 at 10 µM; actives 0.4% (n = 4,000); AID 624114, 2012;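 active means calcium fluorescence ratio, averaged over duplicates, at least 3 SD of the buffer-well ratio, meaning a nonspecific response in receptor-free cells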;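 further: untransfected parental HEK293 lacking MrgX1 used as counterscreen for MrgX1 allosteric activators; fluorescence change taken during the second addition on a kinetic imager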
HEK293 Ca cntr2 = calcium response in parental HEK293 cells, primary screen, counter-screen for MrgX1 agonist project, cell-based, Fluo-4 calcium flux, duplicate, agonist mode; shares compounds with MrgX1 antagonist; Fluo-4 calcium fluorescence (FDSS); stronger effect = higher value; fluorescence ratio F(max-min)/F0 at 10 µM; actives 8.7% (n = 4,000);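 active means calcium fluorescence ratio at least three times the spread of buffer wells, meaning a non-specific response in parental cells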
* hit, by the source's call; i = inactive; · = no result shown. The list is not random: actives were taken first. Their share in the collection is about 3.5%.

SMILES	MrgX1 allo act	MrgX1 antagonist	RGS4 inh	MrgX1 agonist	RGS4 act	MrgX1 PAM conf	HEK293 Ca flux	HEK293 Ca counter	HEK293 Ca cntr2
COc1ccc(C2=C(Nc3ccc(C)cc3)c3ccccc3C2=O)cc1	11*	i	i	i	i	i	i	i	i
CC1CCN(C(=O)COc2ccc3ccccc3c2Br)CC1	6.5*	i	i	i	i	i	i	i	i
COc1cccc(NC(=O)CSc2nc3c(sc4ccccc43)c(=O)n2CCN(C)C)c1	7.5*	i	i	i	i	i	i	i	i
CCC(C)NCCOc1ccccc1C (configuration not stated)	13*	i	i	i	i	i	i	i	i
Cc1cc(Br)ccc1OCC(=O)NC1CCCC1	i	i	i	i	i	·	·	·	·
COc1ccccc1CN1C[C@@H]2C[C@@H](c3[nH]c4c(C)cccc4c3C)N3CCC[C@@]23C1=O	i	i	i	i	i	·	·	·	·
COc1cccc(/C=N/n2c(SC)nnc2-c2ccccc2)c1O	20*	i	i	i	i	154%*	i	i	i
CC(=O)N1c2ccc(S(=O)(=O)NCC3CCC(C(=O)NCc4ccccc4)CC3)cc2CC1C (configuration not stated)	i	i	i	i	i	·	·	·	·
COC(=O)C(C)Sc1nc2c(cnn2-c2ccc(F)cc2)c(=O)[nH]1 (configuration not stated)	i	i	i	i	i	·	·	·	·
OCCn1c(-c2ccc3c(c2)OCO3)csc1=Nc1ccccc1	12*	i	i	i	i	i	i	i	i
COc1cc(OC)c(NS(=O)(=O)c2cc(Br)cnc2N)cc1Cl	i	i	i	i	i	·	·	·	·
Cn1c(=O)c2c(nc(CN3CCN(C(=O)c4ccco4)CC3)n2CC(=O)C(C)(C)C)n(C)c1=O	i	i	i	i	i	·	·	·	·
Cc1ccc(-n2c(C)c3c(C)nnc(C)c3c2C)cc1N	22*	i	i	i	i	i	i	i	i
CCC1S/C(=N/N=C/c2ccco2)N(Cc2ccccc2C)C1=O (configuration not stated)	i	i	i	i	i	·	·	·	·
Cc1ccccc1NC(=O)c1sc2nc(N3CCOCC3)c3c(c2c1N)CCCC3	7.2*	i	i	i	i	i	i	i	i
CC(C)(C)NC(=O)NC(=O)CN1C(=O)NC(c2ccccc2)(c2ccccc2)C1=O	i	i	i	i	i	·	·	·	·
CC(NC(=O)Nc1ccccc1O)(C(F)(F)F)C(F)(F)F	9.8*	i	i	i	i	i	i	i	i
CCOC(=O)c1c(-c2cccs2)csc1N	8.4*	i	i	i	i	i	i	i	i
Cc1ccc(NC(=O)c2ccc(NS(=O)(=O)c3c(C)noc3C)cc2)cc1C	13*	i	i	i	i	2.3%*	i	i	i
Cc1ccc(C2=NC3(CCCCC3)NC2=S)cc1	i	i	i	i	i	·	·	·	·
Cc1cccc(NC(=S)NC(=O)/C=C/c2ccco2)n1	25*	i	i	i	i	4.6%*	i	i	i
Cc1cc(-c2nnnn2-c2ccc(C(F)(F)F)cc2)no1	7*	i	i	i	i	i	i	i	i
CC(C)(C)c1ccc(-n2ncc3c2CCCC3NC(=O)CN2CCCC2=O)cc1 (configuration not stated)	13*	i	i	i	i	i	i	i	i
OCCn1c(-c2ccc(F)cc2)csc1=Nc1ccccc1	13*	i	i	i	i	i	i	i	i
O=C(Nc1nnc(SCC(=O)N2CCCCC2)s1)c1cccs1	7.1*	i	i	i	i	i	i	i	i
SMILES	MrgX1 allo act	MrgX1 antagonist	RGS4 inh	MrgX1 agonist	RGS4 act	MrgX1 PAM conf	HEK293 Ca flux	HEK293 Ca counter	HEK293 Ca cntr2
CC(NC(=O)C1CCN(S(=O)(=O)c2cccc3cccnc23)CC1)c1ccccc1 (configuration not stated)	6.5*	i	i	i	i	i	i	i	i
CCN1CCN(c2nc(Nc3ccc(NC(C)=O)cc3)nc(Nc3ccc(NC(C)=O)cc3)n2)CC1	29*	i	i	i	i	i	i	i	i
COc1ccc(OC)c(C2=Nn3c(nnc3C3CCCCC3)SC2)c1	i	i	i	i	i	·	·	·	·
CCCCn1c(N)c(N(CC(C)C)C(=O)c2cc(S(=O)(=O)N3CCOCC3)ccc2Cl)c(=O)[nH]c1=O	i	i	i	i	i	·	·	·	·
CCN1C(=O)CSC1=NC1C2CC3CC(C2)CC1C3 (configuration not stated)	14*	i	i	i	i	i	i	i	i
CCN(CC(=O)Nc1c(F)cccc1F)C(=O)Cc1csc(-c2ccccc2)n1	7.5*	i	i	i	i	i	i	i	i
CC12COC3(C(=O)Nc4ccc5ccccc5c4)CC1CCC32C (configuration not stated)	17*	i	i	i	i	i	i	i	i
CC(=O)N1CCN(C(=O)C(Cc2c[nH]c3ccccc23)NC(=O)c2ccccc2Cl)CC1 (configuration not stated)	i	i	i	i	i	·	·	·	·
COC(=O)c1cc(C(=O)Nc2ccc(S(N)(=O)=O)cc2)cc([N+](=O)[O-])c1	i	i	i	i	i	·	·	·	·
Cc1ccc(S(=O)(=O)CC(=O)c2cc3cccc(C)c3oc2=O)cc1	i	i	i	i	i	·	·	·	·
